From ChEMBL document CHEMBL1147898, “Synthesis and preliminary pharmacological evaluation of the four stereoisomers of (2S)-2-(2'-phosphono-3'-phenylcyclopropyl)glycine, the first class of 3'-substituted trans C1'-2'-2-(2'-phosphonocyclopropyl)glycines” (Bioorg Med Chem, 2007) come the findings set out here.

Where only a bound is given, the exact number is not on record here.

For orientation: EC50 means the concentration that produces a half-maximal response. As usually defined, the Ki is the dissociation constant of the complex between target and ligand, obtained from inhibition or displacement.

Experiment [1] addresses T1, Metabotropic glutamate receptor 4 (Rattus norvegicus, UniProt P31423). Description: Agonist activity at rat recombinant mGluR4 expressed in BHK cells. Type of experiment: functional, cell-based. The method in brief: (§1)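 Group III functional read-out: cAMP formation measured in BHK cells expressing hmGluR7 or rmGluR4. EC50 reported in µM as means ± SEM of at least three independent experiments, each performed in triplicate.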

Experiment [2] addresses Metabotropic glutamate receptor 2 (Homo sapiens, UniProt Q14416). Kind of experiment: Activity at human recombinant mGluR2 expressed in BHK cells assessed as stimulation of [35S]GTP-gamma-S binding. Type of experiment: functional, cell-based. For orientation: GTPγS is a poorly hydrolysed GTP analogue; its binding reports G protein activation.
Experiment [3] deals with Metabotropic glutamate receptor 5 (Rattus norvegicus, UniProt P31424). Description: Activity at rat recombinant mGluR5 expressed in CHO cells assessed as intracellular calcium concentration. Format: functional, cell-based. For orientation: Calcium assays in cells follow changes in intracellular calcium, usually with a dye or a luminescent sensor.
The target in experiment [4] is Metabotropic glutamate receptor 1 (Rattus norvegicus, UniProt P23385). Kind of experiment: Activity at rat recombinant mGluR1 expressed in CHO cells assessed as intracellular calcium concentration. Type of experiment: functional, cell-based.
The target in experiment [5] is T1, Metabotropic glutamate receptor 4. Description: Displacement of [3H]L-AP4 from rat recombinant mGluR4 expressed in BHK cells by SPA assay. Type of experiment: cell-based. An outline of the steps:
(§2)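 Scintillation proximity binding assay on membranes of BHK cells expressing rmGluR4 or rmGluR8. Radioligand was [3H]-L-AP4 for rmGluR4 and [3H]-LY341495 for rmGluR8. Values are means ± SEM of at least three independent experiments performed in triplicate.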
A general note: Displacement assays read how much labelled ligand stays bound in the presence of the test substance.

Experiment [6] concerns the target Metabotropic glutamate receptor 7 (Homo sapiens, UniProt Q14831). Kind of experiment: Activity at human recombinant mGluR7 expressed in BHK cells assessed as cAMP production. Format: functional, cell-based. An outline of the steps:
as §1

The target in experiment [7] is Metabotropic glutamate receptor 6 (Rattus norvegicus, UniProt P35349). Description: Activity at rat recombinant mGluR6 expressed in CHO cells assessed as cAMP production. Type of experiment: functional, cell-based. The method in brief:
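rmGluR6 expressed in CHO cells. Potency was measured from cAMP formation, reported as EC50. Means ± SEM of at least three independent experiments, each in triplicate.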

For experiment [8], the target named is Metabotropic glutamate receptor 8 (Rattus norvegicus, UniProt P70579). Kind of experiment: Displacement of [3H]LY341495 from rat recombinant mGluR8 expressed in BHK cells by SPA assay. Format: cell-based. The method in brief:
as §2

T1 sequence (P31423 whole entry): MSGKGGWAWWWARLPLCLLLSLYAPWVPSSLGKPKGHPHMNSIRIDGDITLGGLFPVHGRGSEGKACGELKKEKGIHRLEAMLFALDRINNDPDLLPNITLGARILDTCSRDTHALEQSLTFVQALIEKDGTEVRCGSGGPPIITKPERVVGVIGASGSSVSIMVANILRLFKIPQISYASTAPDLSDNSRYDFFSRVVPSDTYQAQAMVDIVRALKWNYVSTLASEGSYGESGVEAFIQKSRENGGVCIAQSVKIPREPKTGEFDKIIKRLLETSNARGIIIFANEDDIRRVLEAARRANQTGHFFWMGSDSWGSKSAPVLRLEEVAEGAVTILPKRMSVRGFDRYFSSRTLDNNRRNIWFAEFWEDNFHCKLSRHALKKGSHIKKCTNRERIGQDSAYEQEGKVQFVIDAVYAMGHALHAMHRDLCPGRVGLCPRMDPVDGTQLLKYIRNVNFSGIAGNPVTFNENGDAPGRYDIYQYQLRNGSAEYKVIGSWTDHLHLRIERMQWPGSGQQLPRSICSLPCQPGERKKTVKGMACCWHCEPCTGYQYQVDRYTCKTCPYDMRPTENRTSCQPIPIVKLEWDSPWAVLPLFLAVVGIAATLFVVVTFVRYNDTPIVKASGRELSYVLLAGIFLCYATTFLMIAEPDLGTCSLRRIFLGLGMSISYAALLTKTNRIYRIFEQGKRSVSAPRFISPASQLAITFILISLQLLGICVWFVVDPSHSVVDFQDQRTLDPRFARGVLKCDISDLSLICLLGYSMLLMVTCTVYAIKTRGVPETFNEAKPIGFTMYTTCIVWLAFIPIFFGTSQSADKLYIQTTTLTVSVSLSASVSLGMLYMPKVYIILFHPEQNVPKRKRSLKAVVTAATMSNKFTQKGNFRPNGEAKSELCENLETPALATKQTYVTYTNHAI
Chain of Metabotropic glutamate receptor 8 (P70579 whole entry): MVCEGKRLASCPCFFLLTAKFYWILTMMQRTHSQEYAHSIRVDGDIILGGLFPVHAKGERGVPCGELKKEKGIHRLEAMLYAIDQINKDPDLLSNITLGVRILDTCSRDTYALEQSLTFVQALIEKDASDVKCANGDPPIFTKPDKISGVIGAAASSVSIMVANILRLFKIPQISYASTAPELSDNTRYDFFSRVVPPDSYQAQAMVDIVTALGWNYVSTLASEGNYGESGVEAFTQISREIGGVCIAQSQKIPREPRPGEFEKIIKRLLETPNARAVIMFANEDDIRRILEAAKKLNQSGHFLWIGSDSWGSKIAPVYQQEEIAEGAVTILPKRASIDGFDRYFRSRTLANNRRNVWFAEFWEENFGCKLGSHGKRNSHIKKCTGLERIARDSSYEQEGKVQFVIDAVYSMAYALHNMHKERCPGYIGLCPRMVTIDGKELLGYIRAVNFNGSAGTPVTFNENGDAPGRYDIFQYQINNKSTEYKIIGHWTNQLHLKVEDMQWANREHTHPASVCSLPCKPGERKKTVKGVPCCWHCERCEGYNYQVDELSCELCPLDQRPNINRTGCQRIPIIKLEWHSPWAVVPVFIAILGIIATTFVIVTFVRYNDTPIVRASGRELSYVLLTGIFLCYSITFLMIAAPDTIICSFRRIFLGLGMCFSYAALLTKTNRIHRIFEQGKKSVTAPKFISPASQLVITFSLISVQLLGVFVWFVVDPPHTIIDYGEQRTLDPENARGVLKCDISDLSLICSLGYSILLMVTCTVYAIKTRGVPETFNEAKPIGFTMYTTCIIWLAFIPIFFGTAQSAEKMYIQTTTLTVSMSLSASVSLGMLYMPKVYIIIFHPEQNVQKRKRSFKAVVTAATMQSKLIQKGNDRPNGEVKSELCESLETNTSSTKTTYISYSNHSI
Chain of Metabotropic glutamate receptor 7 (Q14831 whole entry): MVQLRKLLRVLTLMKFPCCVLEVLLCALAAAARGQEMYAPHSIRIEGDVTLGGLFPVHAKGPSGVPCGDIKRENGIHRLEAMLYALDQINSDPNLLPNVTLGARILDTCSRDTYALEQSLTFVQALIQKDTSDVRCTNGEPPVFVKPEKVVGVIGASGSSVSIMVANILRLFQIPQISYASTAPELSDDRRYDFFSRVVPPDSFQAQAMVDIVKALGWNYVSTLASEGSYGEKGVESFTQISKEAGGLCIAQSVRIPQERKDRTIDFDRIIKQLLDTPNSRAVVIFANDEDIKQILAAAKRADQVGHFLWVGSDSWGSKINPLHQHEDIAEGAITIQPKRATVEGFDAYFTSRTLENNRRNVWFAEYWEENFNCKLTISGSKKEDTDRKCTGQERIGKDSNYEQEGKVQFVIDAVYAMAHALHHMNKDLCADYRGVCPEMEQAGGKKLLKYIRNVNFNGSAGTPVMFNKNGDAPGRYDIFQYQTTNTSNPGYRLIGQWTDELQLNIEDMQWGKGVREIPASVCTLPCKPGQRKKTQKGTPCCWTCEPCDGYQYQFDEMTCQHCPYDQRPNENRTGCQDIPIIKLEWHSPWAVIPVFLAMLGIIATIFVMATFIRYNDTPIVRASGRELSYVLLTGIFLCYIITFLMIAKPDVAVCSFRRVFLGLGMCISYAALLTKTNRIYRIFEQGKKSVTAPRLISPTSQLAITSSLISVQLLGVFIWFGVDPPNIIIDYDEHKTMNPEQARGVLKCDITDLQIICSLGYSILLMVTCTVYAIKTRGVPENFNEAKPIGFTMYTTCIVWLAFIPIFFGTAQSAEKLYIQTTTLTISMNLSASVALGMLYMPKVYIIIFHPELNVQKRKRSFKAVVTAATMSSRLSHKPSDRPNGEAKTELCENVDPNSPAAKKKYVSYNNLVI
Chain of Metabotropic glutamate receptor 1 (P23385 whole entry): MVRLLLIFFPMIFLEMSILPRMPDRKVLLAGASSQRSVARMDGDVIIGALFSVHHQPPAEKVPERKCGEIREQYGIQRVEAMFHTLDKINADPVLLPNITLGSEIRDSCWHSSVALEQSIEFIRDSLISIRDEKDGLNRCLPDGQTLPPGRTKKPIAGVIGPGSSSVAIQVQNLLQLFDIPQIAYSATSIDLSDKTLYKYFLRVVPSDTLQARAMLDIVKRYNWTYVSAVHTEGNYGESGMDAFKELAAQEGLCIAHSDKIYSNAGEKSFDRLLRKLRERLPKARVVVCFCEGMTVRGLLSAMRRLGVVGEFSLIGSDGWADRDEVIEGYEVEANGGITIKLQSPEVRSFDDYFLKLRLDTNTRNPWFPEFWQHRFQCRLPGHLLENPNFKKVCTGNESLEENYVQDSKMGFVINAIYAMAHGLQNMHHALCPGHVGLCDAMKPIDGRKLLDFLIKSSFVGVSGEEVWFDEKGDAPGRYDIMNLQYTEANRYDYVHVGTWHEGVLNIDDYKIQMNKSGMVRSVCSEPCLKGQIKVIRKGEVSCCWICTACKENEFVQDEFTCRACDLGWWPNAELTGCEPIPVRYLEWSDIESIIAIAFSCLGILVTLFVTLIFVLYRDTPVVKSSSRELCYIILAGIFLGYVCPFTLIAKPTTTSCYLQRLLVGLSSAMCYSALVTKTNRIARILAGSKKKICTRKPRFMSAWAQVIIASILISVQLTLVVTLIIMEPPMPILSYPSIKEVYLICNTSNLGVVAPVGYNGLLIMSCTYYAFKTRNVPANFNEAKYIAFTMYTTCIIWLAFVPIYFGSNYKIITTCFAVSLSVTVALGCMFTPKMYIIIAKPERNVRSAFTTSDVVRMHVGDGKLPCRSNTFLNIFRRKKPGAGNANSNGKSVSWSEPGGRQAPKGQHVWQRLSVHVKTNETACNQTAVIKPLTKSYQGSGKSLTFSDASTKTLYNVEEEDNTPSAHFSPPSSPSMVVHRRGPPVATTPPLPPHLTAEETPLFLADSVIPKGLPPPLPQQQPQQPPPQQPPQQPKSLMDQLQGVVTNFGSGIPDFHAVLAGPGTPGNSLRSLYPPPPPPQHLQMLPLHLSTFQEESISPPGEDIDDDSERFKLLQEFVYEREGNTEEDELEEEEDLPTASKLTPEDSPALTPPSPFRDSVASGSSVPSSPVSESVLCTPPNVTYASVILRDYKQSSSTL
Chain of Metabotropic glutamate receptor 6 (P35349 whole entry): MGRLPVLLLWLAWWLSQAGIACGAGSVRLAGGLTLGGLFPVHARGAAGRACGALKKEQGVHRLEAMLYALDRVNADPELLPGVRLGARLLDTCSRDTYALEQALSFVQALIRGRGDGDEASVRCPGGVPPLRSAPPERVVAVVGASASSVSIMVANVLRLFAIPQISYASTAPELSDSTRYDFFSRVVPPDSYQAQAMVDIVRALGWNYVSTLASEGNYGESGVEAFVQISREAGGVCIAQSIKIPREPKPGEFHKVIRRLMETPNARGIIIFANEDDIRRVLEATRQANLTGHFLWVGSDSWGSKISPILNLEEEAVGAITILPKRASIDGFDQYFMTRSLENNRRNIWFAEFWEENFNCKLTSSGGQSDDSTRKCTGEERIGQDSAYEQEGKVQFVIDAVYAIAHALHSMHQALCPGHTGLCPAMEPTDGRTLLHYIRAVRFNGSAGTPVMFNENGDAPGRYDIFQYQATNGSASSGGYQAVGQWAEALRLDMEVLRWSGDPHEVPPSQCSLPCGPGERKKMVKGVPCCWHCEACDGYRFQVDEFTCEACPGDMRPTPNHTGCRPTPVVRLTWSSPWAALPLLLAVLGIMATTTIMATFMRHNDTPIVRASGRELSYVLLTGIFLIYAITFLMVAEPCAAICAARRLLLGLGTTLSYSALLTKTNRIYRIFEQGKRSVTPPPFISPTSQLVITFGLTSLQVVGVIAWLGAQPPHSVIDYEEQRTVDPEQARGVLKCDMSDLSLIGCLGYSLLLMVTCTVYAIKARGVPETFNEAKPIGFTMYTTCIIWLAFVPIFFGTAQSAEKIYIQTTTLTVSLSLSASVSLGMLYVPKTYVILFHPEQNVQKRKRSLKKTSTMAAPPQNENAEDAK

With `NC(C(=O)O)[C@@H]1[C@H](c2ccccc2)[C@H]1P(=O)(O)O` (some centres not stated), the concentration giving a half-maximal response (EC50) in experiment [1], in experiment [2], in experiment [3] and in experiment [4] was more than 1000 µM throughout. Moreover, the Ki in experiment [5] is more than 1000 µM.
Consider `NC(C(=O)O)[C@@H]1[C@@H](c2ccccc2)[C@H]1P(=O)(O)O` (some centres not stated), for which the EC50 in experiment [2], in experiment [6], in experiment [3], in experiment [4] and in experiment [7] was more than 1000 µM each time. Also, the Ki in experiment [5] is more than 1000 µM.
For `NC(C(=O)O)[C@H]1[C@H](c2ccccc2)[C@@H]1P(=O)(O)O` (some centres not stated), the Ki stood at 130 µM in experiment [8] and 24 µM in experiment [5]. Also, the EC50 in experiment [1] was 59 µM; in experiment [2], more than 1000 µM; in experiment [6], more than 1000 µM; in experiment [3] it was more than 1000 µM; in experiment [4], more than 1000 µM; in experiment [7], 51 µM.
Consider `NC(C(=O)O)[C@H]1[C@@H](c2ccccc2)[C@@H]1P(=O)(O)O` (some centres not stated), for which the inhibition constant Ki is 190 µM in experiment [8] and 630 µM in experiment [5]. Besides, the EC50 in experiment [2] was 320 µM; in experiment [3], more than 1000 µM; in experiment [4], more than 1000 µM.
As for `NC(C(=O)O)[C@H]1C[C@@H]1P(=O)(O)O` (some centres not stated), the Ki in experiment [8] stood at 63 µM; in experiment [5], 7.4 µM. Also, the EC50 is 9.4 µM in experiment [1]; more than 1000 µM in experiment [2]; 700 µM in experiment [6]; more than 1000 µM in experiment [3]; more than 1000 µM in experiment [4]; 13 µM in experiment [7].
